hIAP activ – human IAP activation; 0.16% of 330,000 active; P09923; activation factor at 10 µM; purified human IAP, CDP-Star luminescence, 30 min; stronger effect = higher value; 1 = vehicle-only enzyme, 0 = enzyme-free background;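 active = activation factor of the enzyme at least 2-fold when tested at 20 µM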
Target sequence (P09923 whole entry, looked up): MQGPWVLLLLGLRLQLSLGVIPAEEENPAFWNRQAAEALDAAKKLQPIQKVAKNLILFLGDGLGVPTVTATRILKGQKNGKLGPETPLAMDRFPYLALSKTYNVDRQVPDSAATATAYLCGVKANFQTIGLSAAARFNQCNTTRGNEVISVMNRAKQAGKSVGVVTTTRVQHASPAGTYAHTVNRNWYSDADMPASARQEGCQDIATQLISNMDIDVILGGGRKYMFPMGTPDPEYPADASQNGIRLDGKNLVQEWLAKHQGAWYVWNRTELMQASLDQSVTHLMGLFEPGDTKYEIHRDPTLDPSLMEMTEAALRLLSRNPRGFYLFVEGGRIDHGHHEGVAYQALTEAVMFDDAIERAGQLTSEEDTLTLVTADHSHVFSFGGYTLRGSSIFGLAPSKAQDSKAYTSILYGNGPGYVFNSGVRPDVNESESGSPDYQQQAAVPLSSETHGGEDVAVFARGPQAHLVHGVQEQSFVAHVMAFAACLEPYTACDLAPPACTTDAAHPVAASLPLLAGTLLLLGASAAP
bIAP inhibitor – intestinal alkaline phosphatase (bovine) inhibition; purified bovine IAP, CDP-star luminescence, 30 min; inhibition, % at 20 µM; 190,000 tested, under 10 active;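 active = over 50% inhibition of intestinal alkaline phosphatase at 20 µM in the single-dose screen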
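Assay system – bovine IAP enzyme · Quantity – bovine IAP at 1/65,000,000 final dilution · Detection – CDP-star luminescence signal · Times – 30 min reaction at room temperature · Also added – CDP-star substrate at 30 µM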
mIAP block – mouse IAP inhibition; purified mouse IAP, CDP-Star luminescence, 30 min; inhibition, % at 10 µM; 0.2% of 330,000 active;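 active = inhibition of at least 40% at 10 µM in the primary screen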
bIAP activator – increases bovine intestinal alkaline phosphatase activity; purified bovine IAP, CDP-star luminescence, 30 min; stronger effect = higher value; fold of DMSO-control signal, blank-subtracted; activation factor at 20 µM; 0.17% of 200,000 active;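 active = activation factor of 2 or more at 20 µM, a signal rise over negative controls twice the positive control's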
mIAP activ – increases mouse intestinal alkaline phosphatase activity | 0.24% of 330,000 active | AID 2805 | muIAP, CDP-Star luminescence, 30 min; stronger effect = higher value; 1 = vehicle-only enzyme signal, 0 = enzyme-free wells | activation factor at 10 µM;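 active = activation factor of at least 2 at 20 µM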
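Assay system: mouse IAP enzyme; reagent: chemiluminescent substrate CDP-Star; dosing: test compounds delivered from DMSO solution; schedule: 30 min at room temperature; measured by: luminescence from enzymatic CDP-Star hydrolysis; controls: DMSO-only wells and no-enzyme negative control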
hIAP block – blocks human intestinal alkaline phosphatase; 0.12% of 330,000 active; P09923; inhibition, % at 10 µM; purified IAP, CDP-Star luminescence, 30 min; AID 2544;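 active = inhibition reaching a set limit with compound at 10 µM in the primary screen, cut at about 35% in these data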
hIAP act conf – human IAP activation confirmation | shares compounds with hIAP activ | 10% of 880 active | AID 434926 | activation (%Activity, negative = activation), % at 8.3 µM | purified IAP, CDP-Star luminescence, 30 min; stronger effect = lower value;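 active = at least twofold enzyme activation in any of six single-dose repeats, which the averaged readout prints as negative percent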
Hits are given with their value; n = inactive; x = no result given. Hits are enriched below; roughly 0.79% of the tested compounds scored in any of these assays.

SMILES	hIAP activ	bIAP inhibitor	mIAP block	bIAP activator	mIAP activ	hIAP block	hIAP act conf
Cc1cc(C)c(C)c(C(=O)CSc2nnc(-c3ccc4[nH]c(C)c(C)c4c3)o2)c1C	n	n	n	n	n	n	x
O=C(Nc1ccc(OC(F)(F)F)cc1)NC1CCC(Oc2ccc(C(=O)O)cc2)CC1 (configuration not stated)	3.8	x	n	x	n	n	n
COC(=O)c1ccc(NC(=O)C2CC3CCC2C3)cc1 (configuration not stated)	n	x	n	x	n	n	x
CCNc1nc(NCC)nc(-n2nc(C)cc2C)n1	n	n	n	n	n	41	n
COc1ccc(-n2nc3ccc(NS(C)(=O)=O)cc3n2)cc1Cl	n	n	n	n	n	38	n
O=C(N/N=C/c1c(F)cccc1Cl)c1cc(C2CC2)[nH]n1	2	x	n	x	n	n	n
c1ccc2c3c(cc(N4CCOCC4)c2c1)OC1(N2CCOCC2)CCCCC1O3 (configuration not stated)	n	n	n	n	n	85	n
Cc1ccccc1CN1CCC(n2nccc2NC(=O)CCCc2ccccc2)CC1	2.9	x	n	x	n	n	n
CCn1c(SCC(=O)Nc2ccc(N3CCOCC3)cc2)nnc1C1CC1	n	x	n	x	n	n	x
CC(O)c1cccc(NC(=O)CCC(=O)O)c1 (configuration not stated)	n	n	n	n	n	n	x
COc1cc(/C=C2\SC(=S)N(NC(=O)c3cccnc3)C2=O)ccc1O	n	x	n	x	n	n	x
CCOC(=O)c1[nH]c(C)c(C(=O)OCC(=O)N(Cc2ccccc2)C(C)C)c1C	n	x	n	x	n	n	x
NC(=O)c1sc2nc(-c3cccnc3)ccc2c1N	n	x	n	x	n	n	x
Cn1c(CNC(=O)CCNC(=O)c2cccc(F)c2)cc(=O)n(C)c1=O	n	x	n	x	n	38	n
CCn1nc(C(=O)NCc2nnc3ccccn23)c2ccccc2c1=O	n	x	n	x	n	n	x
O=C(N/N=C/c1ccccn1)c1cc(C2CC2)[nH]n1	2.1	n	n	n	n	n	n
C[n+]1cn(Cc2ccc(C#N)cc2)c2ccccc21	n	x	n	x	n	n	x
Fc1ccc(N2CCN(c3cnc4ccccc4n3)CC2)cc1	n	x	n	x	n	n	x
O=C(NCCc1ccc(Cl)cc1)c1ccc2[nH]c(=O)c(=O)[nH]c2c1	2	x	n	x	n	n	n
O=S(=O)(NCCc1ccc(Cl)cc1)c1cccc2cccnc12	n	x	n	x	n	n	x
O=C(CCNS(=O)(=O)c1ccc(Br)cc1)NCCCSc1ccccc1	n	x	n	x	n	n	x
COc1cccc(/C=N/Nc2nn3cnnc3c3ccccc23)c1O	2	n	n	n	n	n	n
CCN(CC)c1ccc(/C=N/NC(=O)c2nnn(-c3nonc3N)c2C(C)C)c(O)c1	2	x	n	x	n	n	n
O=C(N/N=C/c1ccc[nH]1)c1cccc(Br)c1	n	n	n	n	n	n	x
O=C1NC(c2cccc([N+](=O)[O-])c2)Oc2ccccc21 (configuration not stated)	n	n	n	n	n	n	x
SMILES	hIAP activ	bIAP inhibitor	mIAP block	bIAP activator	mIAP activ	hIAP block	hIAP act conf
O=C(N/N=C/c1c(O)ccc2ccccc12)c1[nH]ncc1Br	2.2	n	n	n	n	n	n
COc1ccc(C)cc1NC(=O)Nc1ccc(C(=O)N2CCCC2)cc1	n	x	n	x	n	n	x
CCOC(=O)CC1COc2ccccc2N1C(=O)c1cccc([N+](=O)[O-])c1 (configuration not stated)	n	x	n	x	n	n	x
CCOC(=O)C(C#N)(Cc1cc(OC)cc(OC)c1)Cc1cc(OC)cc(OC)c1	n	x	n	x	n	n	x
Cc1nn(-c2ccccc2)c2c1C(c1ccncc1)C(C#N)=C(N)O2 (configuration not stated)	n	n	n	n	n	38	n
C=C(NC(=O)C(=C)NC(=O)c1csc(C2=NC3c4csc(n4)C4NC(=O)c5csc(n5)C([C@@](C)(O)C(C)O)NC(=O)C5CSC(=N5)/C(=C\C)NC(=O)C(C(C)O)NC(=O)c5csc(n5)[C@]3(CC2)NC(=O)C(C)NC(=O)C(=C)NC(=O)C(C)NC(=O)C(C(C)CC)NC2C=Cc3c(C(C)O)cc(nc3C2O)C(=O)OC4C)n1)C(N)=O (some centres not stated)	n	x	n	x	n	n	x
O=C(N/N=C/c1ccco1)c1cc(-c2ccc(Cl)s2)[nH]n1	2	n	n	n	n	n	n
CCc1ccc(NC(=O)C2CCN(S(=O)(=O)c3ccc4c(c3)N(C(C)=O)CCO4)CC2)cc1	n	x	n	x	n	39	n

Screens: PubChem, Sanford-Burnham Center for Chemical Genomics
